Data on five compounds can be found in article PMC7315572 (ACS Omega, 2020).

Series [1] relates to erythroid cells. The settings on record: cited from earlier work.
Series [2] concerns K562 human myelogenous leukemia cells. Briefly: MTS cell viability assay in K562 cells. The class given is cell-based. The settings on record: 72 h. In a few lines: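 K562 cells were grown in IMDM with 10% FBS and 5% penicillin/streptomycin at 37 °C in 5% CO2. They were seeded at 2000 cells/well, left overnight, then given fresh medium containing the test compound for 72 h. MTS was added for 2 h, with absorbance read at 490 nm against a 690 nm reference. % cell death = (control − sample)/control × 100. IC50 came from dose-response curves, using triplicates from a single experiment ± SEM.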

In series [3] the test system is γ-globin mRNA expression in the K562 human myelogenous leukemia cell line. Briefly: γ-globin mRNA expression in K562 cells by RT-qPCR. It is filed as cell-based. The settings on record: K562, concentration not printed (at or near LSD1 IC50).
The subject of series [4] is γ-globin mRNA expression in human CD34+ erythroid progenitor cells. Kind of series: γ-globin mRNA expression in CD34+ erythroid progenitor cells by RT-qPCR. It is filed as cell-based.
In series [5] the test system is β-globin mRNA expression in human CD34+ erythroid progenitor cells. Kind of series: β-globin mRNA expression in CD34+ erythroid progenitor cells by RT-qPCR. The class given is cell-based. The settings on record: for Fold increase in β-globin mRNA: concentration not given. In general terms: Real-time PCR tracks product formation cycle by cycle.
In series [6] the target is recombinant LSD1/CoREST (Homo sapiens, UniProt O60341). The settings on record: IC50 ND; cited from earlier work.
The test system of series [7] is Townes SS mice. Kind of series: HbF induction in Townes SS mice. It is filed as in vivo, mouse. The settings on record: 10 mg/kg, 2 weeks of treatment. Put shortly:
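Townes SS mice were dosed at 10 mg/kg for 2 weeks (route not specified). F-cells and F-reticulocytes were counted by flow cytometry on 5–10 μL of tail-vein blood. γ-Globin was measured by HPLC against each animal's pretreatment baseline. Each value is the mean of three animals + SEM.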

In series [8] the test system is spermine oxidase (SMOX). The settings on record: cited from earlier work.

Take `N[C@@H]1C[C@H]1c1ccccc1` (racemic) [Tranylcypromine, tranylcypromine]: the “Induction of HbF in erythroid cells (in words)” value in series [1] is given as “dose-dependent induction”. Besides, the “Cytotoxicity in K562 cells (in words)” value in series [2] was “minimal cytotoxicity”.
As for `NC(=O)NO` [HU, hydroxyurea], the “Fold increase in γ-globin mRNA expression” value in series [3] was 2.3 fold. The “Increase in γ-globin mRNA (in words, compared with K562)” value in series [4] is “analogous to levels observed in the K562 line”. Besides, the “Fold increase in β-globin mRNA” value in series [5] is given as “no effect”.
On to `c1ccc([C@@H]2C[C@H]2NC2CCNCC2)cc1` [compound 2], for which the “Effect on β-globin mRNA levels (in words)” value in series [5] (both 20 and 50 nM) is on record as “marked decrease”.
As to `Nc1n[nH]c(NCc2ccccc2Oc2ccc(-c3ccccc3)cc2)n1` [compound 8], in series [6], the “LSD1 % inhibition at 10 μM” value was “ND (50.0% inhibition at 10 μM)[52]”. Besides, the “Increase in HbF-containing erythrocytes (F-cells)” value in series [7] (Townes SS mice, flow cytometry) is given as “significant increases”. For the same compound, the “Increase in γ-globin (HbF content) by HPLC relative to baseline/pretreatment” value in series [7] (Townes mouse) is 87%. Besides, the “Inhibition of spermine oxidase (SMOX) (in words)” value in series [8] is on record as “inhibit”.
As to Hemin, the “Fold increase in γ-globin mRNA expression” value in series [3] was 2.4 fold. Besides, in series [4], the “Increase in γ-globin mRNA (in words, compared with K562)” value is “analogous to levels observed in the K562 line”. Further, the “Fold increase in β-globin mRNA” value in series [5] turned out to be 1.4 fold.
